Converted amounts (≈) assume the structure as drawn.
How the values were obtained:
[1] = Dissociation constant, pKa of compound; assay type: physicochemical
[2] = system: Candida albicans; test: Synergistic antifungal activity against drug resistant Candida albicans DF2672R after 24 hrs in presence of amphotericin B by checkerboard assay; assay type: functional
Outline: (§1)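 Checkerboard combination of each compound with a second antifungal, following a previously reported procedure. FIC = MIC of A in combination/MIC of A alone + MIC of B in combination/MIC of B alone.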

[3] = system: Candida albicans; test: Fungicidal activity against drug resistant Candida albicans DF2672R at 1 time MIC after 1 hr by time kill assay relative to control; assay type: functional
Outline: (§2)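 Cells at 10^5–10^6 CFU/mL exposed to 1×, 2×, 4× or 8× MIC at 35 °C. Samples taken at 0.5, 1, 2, 4, 8 and 24 h, serially diluted in PBS and plated on SDA. CFU counted after 24 h at 35 °C; biological replicates.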

[4] = system: Candida albicans; test: Synergistic antifungal activity against drug resistant Candida albicans DF2672R after 24 hrs in presence of posaconazole by checkerboard assay; assay type: functional; outline: as §1
[5] = system: Candida albicans; test: Antifungal activity against Candida albicans ATCC 10231 after 24 hrs by two fold serial dilution method; assay type: functional; conditions: ATCC 10231, 24 h
Outline: (§3)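 Candida grown on Sabouraud dextrose agar at 35 °C for 24 h, adjusted to ~5×10^3 CFU/mL. Two-fold dilutions from 100 to 0.78 μg/mL in Sabouraud dextrose broth, incubated at 35 °C for 24 h. MIC is the lowest concentration inhibiting growth by eye and by OD600. CLSI-based with minor modifications.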

[6] = system: Aspergillus fumigatus; test: Antifungal activity against Aspergillus fumigatus TCC 90906 after 48 hrs by two fold serial dilution method; assay type: functional; conditions: TCC 90906, 48 h
Outline: (§4)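 Moulds grown on potato dextrose agar, 30 °C, 4 days; inoculum adjusted to about 5×10^3 CFU/mL. Two-fold serial dilutions in RPMI-1640 broth, 100 to 0.78 μg/mL final, mixed with equal volume of cell suspension; incubated 30 °C, 48 h. MIC = lowest concentration inhibiting growth, judged visually and by OD530.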

[7] = system: Candida albicans; test: Synergistic antifungal activity against drug resistant Candida albicans DF2672R after 24 hrs in presence of natamycin by checkerboard assay; assay type: functional; outline: as §1
[8] = system: Candida albicans; test: Fungicidal activity against drug resistant Candida albicans DF2672R at 4 times MIC after 1 hr by time kill assay relative to control; assay type: functional; outline: as §2
[9] = system: Candida albicans; test: Antifungal activity against drug resistant Candida albicans DF2672R infected C57BL6 mouse cornea at 0.2% administered topically for every 20 mins during the first hour and every 1 hr during the next 6 hrs by serial dilution method; assay type: functional
Outline: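 C57BL6 mice aged 7–8 weeks (19–23 g), immunosuppressed with cyclophosphamide 100 mg/kg ip at 4 days and 1 day before infection and on day 1 after. Left cornea scratched under xylazine/ketamine, then 20 μL of ~5×10^7 CFU/mL yeast in PBS applied. Treatment started 1 day later; PBS served as control; four mice per group. Corneal fungal load counted by serial dilution plating on SDA.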

[10] = Cytotoxicity against human corneal fibroblasts assessed as reduction in cell viability after 4 hrs by LDH assay; assay type: cell-based; conditions: Corneal fibroblast
Outline: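 LDH release assay on human corneal fibroblasts seeded at 10000 cells per well, exposed to a range of compound concentrations up to 100 μM. 1% Triton X-100 served as positive control and 0.5% DMSO as negative control; biological replicates.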

[11] = system: Staphylococcus aureus; test: Antibacterial activity against Staphylococcus aureus DM4001R by two fold serial dilution method; assay type: functional
Outline: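 Broth microdilution (CLSI, minor modifications) in Sabouraud dextrose, Mueller−Hinton or RPMI 1640 broth; two-fold serial dilutions of compound from stock to final 100 to 0.78 μg/mL. MIC taken as lowest concentration giving no visible growth.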

[12] = system: Candida albicans; test: Antifungal activity against drug resistant Candida albicans DF2672R after 24 hrs by two fold serial dilution method; assay type: functional; outline: as §3
[13] = system: Candida albicans; test: Synergistic antifungal activity against drug resistant Candida albicans DF2672R after 24 hrs in presence of miconazole by checkerboard assay; assay type: functional; outline: as §1
[14] = system: Aspergillus flavus; test: Antifungal activity against Aspergillus flavus TCC MYA3631 after 48 hrs by two fold serial dilution method; assay type: functional; conditions: TCC MYA3631, 48 h; outline: as §4

For `COc1c(OCC(O)CNC(=N)N)cc2oc3cc(OCC(O)CNC(=N)N)c(CC=C(C)C)c(O)c3c(=O)c2c1CC=C(C)C` (centres undefined), the pKa [1] was 12.5, the “fractional inhibitory concentration index (FICI)” value [2] was 1.28 and the Activity [3] was 91%. For the same molecule, the “fractional inhibitory concentration index (FICI)” value [4] was 1.06, the MIC [5] was 0.78 µg/mL (≈ 1.22 µM) and the MIC [6] was 6.25 µg/mL (≈ 9.75 µM). For the same molecule, the “fractional inhibitory concentration index (FICI)” value [7] was 1.08, the Activity [8] was 99.9% and the Activity [9] was 92.8%. For the same molecule, the IC50 [10] was greater than 100 µM, the MIC [11] was 1.56 to 3.13 µg/mL (≈ 2.43 to 4.88 µM) and the MIC [12] was 0.78 µg/mL (≈ 1.22 µM). The “fractional inhibitory concentration index (FICI)” value [13] was 0.88 and the MIC [14] was 6.25 µg/mL (≈ 9.75 µM).

Source: ChEMBL document CHEMBL4028907, “Semisynthesis and Biological Evaluation of Xanthone Amphiphilics as Selective, Highly Potent Antifungal Agents to Combat Fungal Resistance” (J Med Chem, 2017)
